{"source": "ChEMBL document CHEMBL2424619", "about": "“Small-molecule ligands of methyl-lysine binding proteins: optimization of selectivity for L3MBTL3” (J Med Chem, 2013)", "key": {"[1]": {"target": "T1, Muscarinic acetylcholine receptor M1 (Homo sapiens) (UniProt P11229)", "T1 sequence (whole entry)": "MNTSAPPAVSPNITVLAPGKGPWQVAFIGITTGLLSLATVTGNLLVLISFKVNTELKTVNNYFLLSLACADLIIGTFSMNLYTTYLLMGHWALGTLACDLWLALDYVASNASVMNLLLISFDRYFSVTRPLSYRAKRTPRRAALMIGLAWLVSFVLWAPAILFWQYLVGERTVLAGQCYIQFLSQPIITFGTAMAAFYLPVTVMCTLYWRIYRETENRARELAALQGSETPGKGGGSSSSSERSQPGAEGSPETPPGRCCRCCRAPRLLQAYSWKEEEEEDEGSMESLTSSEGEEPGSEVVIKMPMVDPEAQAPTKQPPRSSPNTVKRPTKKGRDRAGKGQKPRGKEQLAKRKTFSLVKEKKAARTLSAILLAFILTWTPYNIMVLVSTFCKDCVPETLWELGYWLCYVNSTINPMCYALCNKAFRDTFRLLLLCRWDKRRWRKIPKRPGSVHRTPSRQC", "test": "Antagonist activity at muscarinic M1 receptor (unknown origin) expressed in HEK293T cells assessed as inhibition of UNC1679 calcium mobilization at 30 uM", "type": "functional, cell-based", "settings": "HEK-293T", "outline": "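Test compound assayed for M1 antagonism at one concentration, 30 μM, scored as percent inhibition.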"}, "[2]": {"target": "T2, Muscarinic acetylcholine receptor M1 (Homo sapiens, UniProt P11229)", "T2 sequence (P11229 whole entry)": "T1 sequence (whole entry)", "test": "Antagonist activity at muscarinic M1 receptor (unknown origin) expressed in HEK293T cells assessed as inhibition of UNC1679 calcium mobilization", "type": "functional, cell-based, HEK-293T"}}}
{"smiles": "CCN1Cc2ccc(NC(=O)c3ccc(C(=O)N4CCC(C5CCCN5)CC4)cc3)cc2C1", "note": "(configuration not stated)", "values": [{"measurement": "inhibition", "setting": "[1]", "value": "< 20", "unit": "%"}]}
{"smiles": "O=C(c1ccc(C(=O)N2CCC(N3CCCC3)CC2)c(Nc2ccccc2)c1)N1CCC(N2CCCC2)CC1", "values": [{"measurement": "IC50", "setting": "[2]", "value": 3.5, "unit": "µM"}]}
